Active and inactive are the calls of the source. The rule behind the calls is not given here.

The target in this test is Muscarinic acetylcholine receptor M3 (Homo sapiens) (UniProt P20309). Briefly: ACh response enhancement at M3 – CHO cells, human M3, selectivity assay for M5 PAM project (AID 651922). In a few lines:
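System: CHO-K1 cells stably expressing human M3 muscarinic receptor, Fluo-4 loaded; compound dosing: final DMSO 0.3% in assay wells; schedule: dye loading 45-60 min at 37 °C before assay; technique: Fluo-4 fluorescence calcium mobilization measurement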

Muscarinic acetylcholine receptor M3 (Homo sapiens), sequence (P20309 whole entry, looked up): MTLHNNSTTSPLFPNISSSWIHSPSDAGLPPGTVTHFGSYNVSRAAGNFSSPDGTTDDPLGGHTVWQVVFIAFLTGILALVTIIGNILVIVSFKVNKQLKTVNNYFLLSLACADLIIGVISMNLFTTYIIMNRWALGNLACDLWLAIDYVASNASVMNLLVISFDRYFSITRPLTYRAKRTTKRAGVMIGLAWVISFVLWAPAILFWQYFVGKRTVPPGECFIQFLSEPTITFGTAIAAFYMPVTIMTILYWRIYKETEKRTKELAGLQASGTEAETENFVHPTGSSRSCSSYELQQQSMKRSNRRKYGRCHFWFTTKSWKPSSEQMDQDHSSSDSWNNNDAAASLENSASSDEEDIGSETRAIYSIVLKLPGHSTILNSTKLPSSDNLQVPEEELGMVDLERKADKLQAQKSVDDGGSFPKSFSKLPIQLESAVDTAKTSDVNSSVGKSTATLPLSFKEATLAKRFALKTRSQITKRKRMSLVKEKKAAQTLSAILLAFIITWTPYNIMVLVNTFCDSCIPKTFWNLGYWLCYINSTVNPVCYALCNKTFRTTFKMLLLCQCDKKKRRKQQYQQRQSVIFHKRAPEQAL

For the compound `O=C1C(=O)N(CCOc2ccccc2)c2ccc(OC(F)(F)F)cc21`, the result was inactive.

Source of the values: PubChem BioAssay AID651922 (Vanderbilt Specialized Chemistry Center, 2012).
